# ASAP1 GAP inh = blocks human ASAP1-stimulated Arf1 GTP hydrolysis. Q9ULH1. GDP FP detection. inhibition, % at 16.5 µM. 360,000 compounds, 0.19% hits. AID 624377; in the data active means inhibition above about 25%;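 further: 0% = vehicle with enzyme and substrate and 100% = no enzyme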
# Target sequence (Q9ULH1 325-724 limits assumed): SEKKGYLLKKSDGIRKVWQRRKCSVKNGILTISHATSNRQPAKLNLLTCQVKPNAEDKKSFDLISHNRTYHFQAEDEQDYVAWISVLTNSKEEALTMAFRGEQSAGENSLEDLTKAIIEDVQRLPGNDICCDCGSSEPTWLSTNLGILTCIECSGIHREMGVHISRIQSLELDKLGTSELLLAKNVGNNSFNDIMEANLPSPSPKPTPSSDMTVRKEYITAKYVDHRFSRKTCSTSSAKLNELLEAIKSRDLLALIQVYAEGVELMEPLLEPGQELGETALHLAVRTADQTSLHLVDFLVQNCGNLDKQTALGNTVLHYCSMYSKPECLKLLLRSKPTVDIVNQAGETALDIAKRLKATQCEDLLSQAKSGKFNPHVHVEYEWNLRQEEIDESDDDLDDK
# ARFGAP1 inhibitor = rat ARFGAP1 inhibition | Q62848 | Arfgap1-stimulated ARF1 GTP hydrolysis, GDP FP detection | inhibition, % at 16.5 µM | 360,000 compounds, 0.26% hits | AID 651572;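 active means inhibition above a per-plate limit, mean inhibition of low control wells plus 3 SD, cut at about 25% in these data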;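 further: 0% = DMSO wells with enzyme and 100% = wells lacking Arfgap1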
# Target sequence (Q62848 1-136 limits assumed): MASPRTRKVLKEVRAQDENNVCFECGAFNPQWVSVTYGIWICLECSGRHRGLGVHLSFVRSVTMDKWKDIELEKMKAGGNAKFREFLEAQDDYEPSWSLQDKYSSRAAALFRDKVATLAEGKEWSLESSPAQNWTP
#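 Assay system: purified rat His6-Arfgap1 residues 1-136 (GAP domain); Reagent: human Δ17 ARF1 bound to GTP; Dosing: 16.5 µM single point, 1.26% DMSO; Times: GTP hydrolysis reaction 2 h at 25 °C; Signal: FP, GDP Alexa 633 tracer displaced from anti-GDP antibody, 620/688 nm; Measure: % inhibition from polarization.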
# PAFAH1B3 FP inh = inhibitors of human PAFAH1B3; recombinant PAFAH1B3, FP-rhodamine probe, fluorescence polarization; inhibition, % at 3.39 µM; 340,000 compounds, 0.28% hits;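 active means inhibition above the screen-wide average of all tested compounds plus 3 SD, cut at about 25% in these data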;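 further: 0% = enzyme with DMSO only and 100% = wells lacking PAFAH1B3 protein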
# pPAFAH FP inh = pPAFAH (human) enzyme inhibition | Q13093 | inhibition, % at 3.39 µM | recombinant pPAFAH, FP-rhodamine probe fluorescence polarization | 330,000 compounds, 1.5% hits;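 active means inhibition above the mean inhibition across the screen plus 3 SD, cut at about 25% in these data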;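 further: inhibitors block binding of the rhodamine activity-based probe so polarization drops; 0% = enzyme with DMSO and 100% = wells lacking pPAFAH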
# PAFAH1B2 inh = inhibitors of human PAFAH1B2; P68402; recombinant PAFAH1B2, FP-rhodamine activity probe, fluorescence polarization; inhibition, % at 3.39 µM; 340,000 compounds, 1.2% hits;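 active means inhibition above the mean of all tested compounds plus 3 SD, cut at about 24% in these data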;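 further: 0% = enzyme with DMSO and 100% = wells lacking PAFAH1B2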
# PAFAH2 FP inh = PAFAH2 (human) inhibition; inhibition, % at 3.39 µM; 340,000 compounds, 0.99% hits; Q99487; recombinant PAFAH2, FP-rhodamine activity probe, fluorescence polarization; AID 492956;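 active means inhibition above the mean over all tested compounds plus 3 SD, cut at about 30% in these data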;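 further: inhibitors block probe labeling of enzyme so polarization drops; 0% = enzyme with DMSO and 100% = wells lacking PAFAH2 protein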
# ARFGAP1 inh conf = rat ARFGAP1 inhibition, confirmed; shares compounds with ARFGAP1 inhibitor; ARFGAP1-stimulated ARF1 GTP hydrolysis, GDP tracer FP; inhibition, % at 16.5 µM; 890 compounds, 30% hits;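 active means average inhibition over triplicates above the hit cutoff set in the earlier primary screen, cut at about 25% in these data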;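 further: 0% = Arfgap1 plus ARF1-GTP with DMSO and 100% = wells lacking Arfgap1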
# Active calls of the source: *; / = no result shown; + = active, no number. Rows were chosen to be rich in hits. Some 2.7% of all compounds tested hit in one or more screens of this group.
SMILES,ASAP1 GAP inh,ARFGAP1 inhibitor,PAFAH1B3 FP inh,pPAFAH FP inh,PAFAH1B2 inh,PAFAH2 FP inh,ARFGAP1 inh conf
Cc1nc(NC(=O)COC(=O)C(NC(=O)c2ccco2)C(C)C)c(Cl)cc1Cl (stereo not drawn),17.8,-2.8,-6.0,6.8,-1.6,0.6,/
COc1ccc(-c2cc(NC=O)c3ncc(-c4cccc(C(=O)NCCN(C)C)c4)n3c2)cc1,8.3,27.4*,/,/,/,/,26.6*
CCn1c(COc2cc(C)ccc2C(C)C)nnc1SCC(=O)Nc1nccs1,-6.3,24.7*,8.5,-0.3,4.5,7.7,-5.3
CCSc1nnc(NC(=O)C2Cc3ccccc3CN2S(=O)(=O)CC)s1 (stereo not drawn),0.0,7.0,2.7,8.2,1.9,1.7,/
O=C(CCCc1ccccc1)N=C1SC2CS(=O)(=O)CC2N1c1ccccc1F (stereo not drawn),9.2,28.6*,3.1,3.1,11.4,14.8,-0.1
Cc1ccc(C(=O)NCCCNc2ccc(C(F)(F)F)cc2[N+](=O)[O-])cc1,-10.6,24.6*,7.9,7.6,14.0,-0.4,3.5
O=C(c1ccccc1)N1CCC2CCN(CCc3ccccc3)CC21 (stereo not drawn),-7.9,1.5,/,/,/,/,/
CCOc1cc(/C=N/Nc2ccc(S(=O)(=O)Nc3ccccc3C(=O)O)cc2[N+](=O)[O-])cc(Cl)c1O,9.4,-11.2,/,/,/,/,/
c1ccc2c(c1)COc1c3ncccc3nn1-2,1.9,+,/,/,/,/,-1.5
COc1ccc(-c2nc(C(=O)NCCCN3CCOCC3)cc3c2[nH]c2ccccc23)cc1OC,16.7,28.2*,3.4,8.9,2.9,-1.2,14.5
CCOc1ccc(NS(=O)(=O)c2ccc(Cl)c(N=Nc3c(O)[nH]c(=S)[nH]c3=O)c2)cc1Br,-6.0,-8.3,/,/,/,/,/
O=C(NCc1ccc(Cl)cc1)C(=O)NCC(c1ccco1)N1CCOCC1 (stereo not drawn),5.7,29.7*,6.3,6.8,3.6,-2.8,3.3
COc1ccc(CNC(=O)C2(CC3CC(c4ccccc4)=NO3)CCN(C(=O)Cc3ccc(F)cc3)CC2)cc1 (stereo not drawn),-0.6,-2.2,-12.1,-3.5,6.0,4.0,/
COC(=O)C1=C(C)NC(=S)NC1c1ccc(Br)cc1 (stereo not drawn),2.1,-7.0,/,/,/,/,/
O=C(CCNC(=O)c1ccc(Cl)cc1)NCC(c1ccco1)N1CCCC1 (stereo not drawn),7.6,7.4,3.9,/,-2.4,-3.5,/
COc1ccc(Nc2nc3ccccc3c(=O)[nH]2)cc1,-4.8,3.9,1.2,-5.2,5.9,-0.4,/
CCNC(=O)OC[C@H]1O[C@H](C#Cc2ccc(C(C)(C)C)cc2)C=C[C@H]1OC(C)=O,-8.2,7.3,/,/,/,/,/
Cc1ccc(OCC(O)CN2C(=O)NC(C)(C)C2=O)cc1 (stereo not drawn),-0.1,34.7*,3.7,-3.2,1.6,2.7,-1.2
CC(C)(C)CC(C)(C)NC(=O)/C=C/C(=O)O,-15.6,25.1*,1.7,1.4,-2.2,1.5,-1.7
CC1CCN(C(=O)c2ncn3c2C(=O)NC[C@@H]3C)CC1,-1.9,-4.0,/,/,/,/,/
COc1ccc2oc(=O)c(C(=O)NCC3CCCO3)cc2c1 (stereo not drawn),6.0,11.9,3.9,2.4,-3.1,4.9,/
CCS(=O)(=O)C(=C1NCCO1)S(=O)(=O)CC,-1.1,24.8*,9.3,4.7,-2.8,-2.2,-3.7
O=C(Nc1ccc(F)c(Cl)c1)c1ccc2sc([C@H]3C[C@H](O)[C@@H](CO)O3)nc2c1,13.1,24.8*,/,/,/,/,4.5
CC(C)(C)C1CCC(C(=O)Nc2ccc(N3CCOCC3)cc2N2CCOCC2)CC1 (stereo not drawn),9.9,-0.2,7.6,2.0,9.1,11.4,/
CCOc1ccc(CCNC(=O)CN2C(=O)NC3(CCCC3)C2=O)cc1OCC,-1.0,12.9,1.1,-5.5,0.0,0.0,/
SMILES,ASAP1 GAP inh,ARFGAP1 inhibitor,PAFAH1B3 FP inh,pPAFAH FP inh,PAFAH1B2 inh,PAFAH2 FP inh,ARFGAP1 inh conf
O=C(c1ccco1)N1N=C(c2ccccc2O)CC1c1cccs1 (stereo not drawn),-10.9,-4.9,/,/,/,/,/
FC(F)Oc1ccc(NC(=S)NC23CC4CC(CC(C4)C2)C3)cc1,-3.8,25.3*,7.3,-1.0,13.3,10.5,8.4
CCCCCc1c(C)nc(N2CCc3ccccc32)[nH]c1=O,6.5,26.0*,3.4,/,5.8,2.8,2.6
Cc1nc(NCc2ccc(S(N)(=O)=O)cc2)c2c(C)c(C)sc2n1,22.0,44.4*,-1.3,4.0,5.6,-2.6,32.1*
CC(=O)c1c(C)[nH]c(C(=O)CN2CCN(S(=O)(=O)c3ccccc3F)CC2)c1C,-0.3,6.9,9.0,3.2,3.4,-5.6,/
COc1ccc(-c2cc(NC=O)c3ncc(-c4ccc(C(C)=O)cc4)n3c2)cn1,20.5,29.2*,/,/,/,/,34.3*
Cc1ccc(S(=O)(=O)Nc2ccc(NC(=O)Nc3cccc(C(F)(F)F)c3)cc2)cc1,21.8,29.7*,3.3,-1.4,7.0,-52.7,29.5*
Fc1ccc(-c2nnc(Cc3ccc(Cl)cc3)o2)cc1,0.6,39.9*,8.4,10.8,5.5,-5.0,-1.6
CCOC(=O)N(C)[C@H]1C[C@H]2c3cc(-c4ccccc4C)ccc3CCN2C[C@H]1[C@H](C)O,-1.0,4.7,/,/,/,/,/
O=C(CCSc1nnc(-c2ccncc2)o1)Nc1ccccc1Cl,-2.2,29.1*,3.0,-1.4,-0.2,1.1,-7.4
COc1ccccc1CCn1cnc(-c2ccc(F)cc2F)c1CC(C)C,-12.0,-4.0,/,/,/,/,/
CC1(C)Cc2ccccc2-c2nnc(SCC(=O)N3CCc4ccccc43)n21,21.9,26.8*,-5.5,-1.4,-0.8,-3.2,23.7
N#C/C(=C\c1ccc(Oc2ccc(C(F)(F)F)cc2[N+](=O)[O-])cc1)c1nc2ccccc2[nH]1,15.0,25.0*,-16.4,3.1,-4.1,-27.0,9.9
CN(C)/C=C/C1=C([N+](=O)[O-])C(c2cccc([N+](=O)[O-])c2)NC(=O)N1 (stereo not drawn),-2.9,27.9*,9.5,14.1,4.0,9.7,4.0
CC(C)(C)NC(=O)CN1CCN(C(=O)CCl)CC1,-1.3,24.8*,6.9,-4.0,1.2,-1.6,-1.1
Cc1ccccc1C(=O)N[C@@H](CC(C)C)C(=O)N1CCC[C@H]1C(=O)NCc1ccccc1,-0.7,7.7,/,/,/,/,/
COc1cccc(OC)c1C(=O)Nc1ccc(S(=O)(=O)Nc2ncccn2)cc1,5.7,27.8*,5.2,-1.0,1.7,-1.1,8.6
CCCCCCCNC(=O)C1(CC2CC(c3cccc(Br)c3)=NO2)CCN(C(=O)OC(C)(C)C)CC1 (stereo not drawn),5.5,35.7*,9.8,7.1,-3.0,-2.5,1.0
Cc1ccc(C(=O)OCC(=O)Nc2sc3c(c2C#N)CCCC3)cc1NC(=O)c1ccco1,4.2,-4.7,-24.9,21.0,-3.0,13.2,/
CC(=O)Nc1ccc(N2C(=O)CC(N3CCSCC3)C2=O)cc1 (stereo not drawn),-1.0,25.4*,2.3,0.3,8.6,-1.8,2.0
CCC(=O)N1CCN=C1SCc1ccccc1Cl,3.2,28.6*,-3.1,-0.7,-1.4,5.7,3.2
